The text below walks through data of ChEMBL document CHEMBL5357022, “Fluorinated Isoindolinone-Based Glucosylceramide Synthase Inhibitors with Low Human Dose Projections” (ACS Med Chem Lett, 2024).

For orientation: Emax means the maximal effect, on the per cent scale that the assay sets. A word on the EC50: it is the concentration giving half of the maximal effect. A higher EC50 goes with lower potency in that assay. What is called bioavailability is dose-corrected exposure relative to a reference, in per cent. Read a high bioavailability as much systemic uptake. As a reminder, the fraction unbound is free concentration divided by total concentration. The term logD denotes the decadic logarithm of the distribution of all forms, ionised or not, between an organic phase and buffer at a given pH. By MRT is commonly meant a mean duration of stay, worked out from the concentration-time curve. For orientation: CL/F means clearance divided by bioavailability, as obtained after extravascular dosing.

One data set addresses T1, PXR (NR1I2) (Homo sapiens, UniProt O75469).
T1 sequence (O75469 whole entry): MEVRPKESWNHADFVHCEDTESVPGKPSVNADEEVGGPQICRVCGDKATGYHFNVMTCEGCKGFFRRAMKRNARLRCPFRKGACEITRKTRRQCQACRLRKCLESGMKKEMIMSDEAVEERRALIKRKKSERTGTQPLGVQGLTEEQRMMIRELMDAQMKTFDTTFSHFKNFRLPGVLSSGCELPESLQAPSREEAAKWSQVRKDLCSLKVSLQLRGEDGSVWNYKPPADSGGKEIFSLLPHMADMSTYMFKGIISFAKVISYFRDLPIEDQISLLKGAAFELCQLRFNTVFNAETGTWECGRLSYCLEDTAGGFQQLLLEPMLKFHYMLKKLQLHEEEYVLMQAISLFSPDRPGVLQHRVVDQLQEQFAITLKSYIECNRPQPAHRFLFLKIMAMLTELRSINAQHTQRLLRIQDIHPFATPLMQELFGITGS
As to the kind of experiment: Activation of PXR (unknown origin) assessed as maximal efficacy relative to control. The data set is classed as toxicity.

In data set [1] the target is T2, Nuclear receptor subfamily 1 group I member 2 (Homo sapiens, UniProt O75469).
T2 sequence (O75469 whole entry): T1 sequence (O75469 whole entry)
As to the kind of experiment: Activation of PXR (unknown origin). The data set is classed as toxicity.

Data set [2] can be described thus: Oral bioavailability in Wistar Han rat at 5 mg/kg measured after 24 hrs. The conditions noted are these: in vivo. The data set is classed as ADME, organism-based. Put shortly:
(§1)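 Wistar Han rats were dosed IV at 2 mg/kg in DMSO/PEG400/H2O 20/60/20 at 1 mL/kg, and PO at 5 mg/kg in PEG400/Tween80/H2O 40/10/50 at 2 mL/kg. Sampling ran to a 24 h end point.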

A short description of data set [3]: Metabolic stability in human hepatocytes assessed as intrinsic clearance. The format is ADME, cell-based, Hepatocyte. The following applies: read-out: CLH.
Data set [4] in a line: Unbound volume of distribution in Beagle dog at 1 mg/kg, po in 10% tween 80 formulation or 0.5 mg/kg, iv measured after 24 hrs. The conditions noted are these: in vivo. The data set is classed as ADME, organism-based, Canis lupus familiaris. A digest of the protocol: (§2)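 Beagle dogs were given 0.5 mg/kg IV in DMSO/PEG400/H2O 20/60/20 at 0.5 mL/kg, and 1 mg/kg PO in a 10% Tween 80 formulation. Sampling ran to a 24 h end point.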

Data set [5] is described as follows: Plasma protein binding in rat assessed as unbound fraction. The format is ADME, cell-free.
Data set [6] in a line: Unbound brain-to-plasma concentration ratio in rat. The format is ADME. The following applies: read-out: K(p,uu,brain).
The nature of data set [7]: Octanol-water partition coefficient, logD of the compound. The data set is classed as physicochemical.
Data set [8] in a line: Oral bioavailability in Beagle dog at 1 mg/kg in 10% tween 80 formulation measured after 24 hrs. The format is ADME, organism-based, Canis lupus familiaris. The following applies: in vivo. A digest of the protocol:
as §2

A short description of data set [9]: Plasma protein binding in human assessed as unbound fraction. The data set is classed as ADME, cell-free.
The nature of data set [10]: MRT in Wistar Han rat at 5 mg/kg, po or 2 mg/kg, iv measured after 24 hrs. The format is ADME, organism-based. The conditions noted are these: in vivo. Put shortly: as §1
The nature of data set [11]: Plasma protein binding in dog assessed as unbound fraction. The format is ADME, cell-free, Canis lupus familiaris.
Data set [12] can be described thus: Intrinsic clearance in Wistar Han rat at 5 mg/kg, po or 2 mg/kg, iv measured after 24 hrs. The format is ADME, organism-based. The conditions noted are these: in vivo. Put shortly: as §1
Data set [13] in a line: Unbound volume of distribution in Wistar Han rat at 5 mg/kg, po or 2 mg/kg, iv measured after 24 hrs. The format is ADME, organism-based. The following applies: in vivo. Put shortly:
as §1

The nature of data set [14]: MRT in Beagle dog at 1 mg/kg, po in 10% tween 80 formulation or 0.5 mg/kg, iv measured after 24 hrs. The format is ADME, organism-based, Canis lupus familiaris. The conditions noted are these: in vivo. A digest of the protocol:
as §2

A short description of data set [15]: […] clearance in Beagle dog at 1 mg/kg, po in 10% tween 80 formulation or 0.5 mg/kg, iv measured after 24 hrs. The data set is classed as ADME, organism-based, Canis lupus familiaris. The following applies: in vivo. A digest of the protocol:
as §2

A short description of data set [16]: MRT in Beagle dog at 1 mg/kg, po in 30% captisol formulation or 0.5 mg/kg, iv measured after 24 hrs. The format is ADME, organism-based, Canis lupus familiaris. The conditions noted are these: in vivo. Put shortly: (§3)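 Beagle dogs were given 0.5 mg/kg IV in DMSO/PEG400/H2O 20/60/20 at 0.5 mL/kg, and 1 mg/kg PO in 30% Captisol at 2 mL/kg. Sampling ran to a 24 h end point.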

The nature of data set [17]: Oral bioavailability in Beagle dog at 1 mg/kg in 30% captisol formulation measured after 24 hrs. The data set is classed as ADME, organism-based, Canis lupus familiaris. The following applies: in vivo. A digest of the protocol: as §3
Data set [18] can be described thus: Unbound volume of distribution in Beagle dog at 1 mg/kg, po in 30% captisol formulation or 0.5 mg/kg, iv measured after 24 hrs. The following applies: in vivo. The format is ADME, organism-based, Canis lupus familiaris. Put shortly: as §3
The nature of data set [19]: […] clearance in Beagle dog at 1 mg/kg, po in 30% captisol formulation or 0.5 mg/kg, iv measured after 24 hrs. The format is ADME, organism-based, Canis lupus familiaris. The conditions noted are these: in vivo. A digest of the protocol:
as §3

Data set [20] in a line: Unbound volume of distribution in Wistar Han rat at 4 mg/kg, po measured after 24 hrs. The data set is classed as ADME, organism-based. The following applies: in vivo. Put shortly: (§4)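 Wistar Han rat PK study with a 24 h end point, using an oral dose of 4 mg/kg.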
Data set [21] can be described thus: MRT in Wistar Han rat at 4 mg/kg, po measured after 24 hrs. The format is ADME, organism-based. The following applies: in vivo. A digest of the protocol:
as §4

Data set [22] can be described thus: Clearance in Wistar Han rat at 4 mg/kg, po measured after 24 hrs. The format is ADME, organism-based. The conditions noted are these: in vivo. A digest of the protocol: as §4
Data set [23] in a line: Oral bioavailability in Wistar Han rat at 4 mg/kg measured after 24 hrs. The format is ADME, organism-based. The following applies: in vivo. Put shortly: as §4
Data set [24] in a line: Intrinsic clearance in Wistar Han rat at 4 mg/kg, po measured after 24 hrs. The data set is classed as ADME, organism-based. The following applies: in vivo. A digest of the protocol:
as §4

A short description of data set [25]: MRT in rat. The data set is classed as ADME. The conditions noted are these: in vivo.

Each structure is given as a SMILES string.

For `CN1Cc2cc(-c3cccc4c3C(=O)N([C@H](C3CC3)C(C)(C)O)C4)ccc2C1=O`, the Emax at PXR (NR1I2) turned out to be 11%. Moreover, the EC50 in data set [1] was above 30 µM.
In the same order, the values of `Cc1nnc(-c2ccc(-c3c(F)cc(F)c4c3C(=O)N([C@H](C3CC3)C(C)(C)O)C4)cc2)o1` are 100% and 4.6 µM.
In the case of `Cc1nnc(-c2ccc(-c3cccc4c3C(=O)N([C@H](C3CC3)C(C)(C)O)C4)cc2)o1`, the values for the bioavailability in [2] and in data set [8] were 100% and 81%, respectively. For the same compound, the CLint scaled in data set [3] is 15 mL/min/kg. The Vdu in data set [4] came to 9.9 L/kg; in data set [13], 36 L/kg. In addition, the fraction unbound is 0.013 in data set [5], 0.032 in [9] and 0.1 in data set [11]. Moreover, the Kp uu in [6] was determined as 0.5. This compound also gave a logD in [7] of 2.3. Further, the MRT is 3 h in data set [10] and 8.6 h in data set [14]. Further, the Emax at PXR (NR1I2) stood at 89%. The EC50 in [1] turned out to be 29 µM. For the same compound, the CL in [12] came to 211 mL/min/kg; in data set [15] it was 13 mL/min/kg.
Consider `Cc1nnc(-c2ccc(-c3ccc(F)c4c3C(=O)N([C@H](C3CC3)C(C)(C)O)C4)cc2)o1`, for which the Emax on PXR (NR1I2) came out at 97%. In data set [1], this compound returned an EC50 of 8.9 µM.
With `Cc1nnc(-c2ccc(-c3cc(F)c(F)c4c3C(=O)N([C@H](C3CC3)C(C)(C)O)C4)cc2)o1`, the bioavailability in [2] came to 57%; in data set [17] it was 64%. Moreover, the CLint scaled in data set [3] turned out to be 13 mL/min/kg. Also, the fraction unbound was determined as 0.021 in data set [5], 0.05 in [9] and 0.14 in data set [11]. In addition, the Kp uu in [6] turned out to be 0.1. The figures for the MRT in data set [16] and in data set [10] were 11 h and 3.7 h, respectively. Moreover, the results for the CL in [12] and in data set [19] were 169 mL/min/kg and 17 mL/min/kg, respectively. In addition, the Vdu in data set [13] worked out at 36 L/kg; in data set [18] it was 17 L/kg.
Turning to `Cc1nnc(-c2ccc(-c3cc(F)cc4c3C(=O)N([C@H](C3CC3)C(C)(C)O)C4)cc2)o1`, the Vdu in data set [20] was determined as 16 L/kg; in data set [18] it was 12 L/kg. Further, in data set [3], the CLint scaled was found to be 19 mL/min/kg. In addition, the MRT is 2.3 h in [21] and 10 h in data set [16]. This compound registered a CL/F in data set [22] of 3 mL/min/kg. For the same compound, the fraction unbound in data set [5] turned out to be 0.026; in data set [9], 0.046; in [11] it was 0.2. Also, the bioavailability worked out at 38% in [23] and 100% in data set [17]. Further, the CL in data set [24] is 120 mL/min/kg; in [19], 21 mL/min/kg. In addition, the Emax on PXR (NR1I2) came out at 75%. Moreover, the EC50 in data set [1] was 25 µM.
Regarding `Cc1nnc(-c2ccc(-c3c(F)c(F)cc4c3C(=O)N([C@H](C3CC3)C(C)(C)O)C4)cc2)o1`, the bioavailability in [2] turned out to be 36%; in data set [17], 75%. For the same compound, in data set [3], the CLint scaled turned out to be 33 mL/min/kg. Moreover, the values for the unbound share (fraction unbound) in [5], in [9] and in data set [11] were 0.038, 0.098 and 0.2, respectively. In addition, the Kp uu in [6] worked out at 0.2. In addition, the MRT amounted to 10 h in data set [16] and 5.7 h in data set [10]. Also, the Emax at PXR (NR1I2) turned out to be 100%. The compound also had an EC50 in data set [1] of 6.1 µM. Also, the CL came to 30 mL/min/kg in data set [12] and 11 mL/min/kg in [19]. In addition, the Vdu in data set [13] is 10 L/kg; in data set [18], 7.1 L/kg.
Consider `Cc1nnc(-c2ccc(-c3c(F)cc(F)c4c3C(=O)N([C@@H](C(C)(C)O)C(F)(F)F)C4)cc2)o1`, for which the Emax on PXR (NR1I2) worked out at 100%. In addition, the midpoint of the response in data set [1], the EC50, lay at 14 µM.
Consider `Cc1nnc(-c2ccc(-c3c(F)ccc4c3C(=O)N([C@H](C3CC3)C(C)(C)O)C4)cc2)o1`, for which, on PXR (NR1I2), the Emax came out at 100%. The compound further came in with an EC50 in data set [1] of 5.2 µM.
Regarding `CCOc1ccccc1C(=O)Nc1cccc2c1C(=O)N(CC1CC1)C2`, the Emax on PXR (NR1I2) is 81%. In data set [1], the EC50 is 4.3 µM. This compound came in with an MRT in data set [25] of 1.4 h.
In the case of `Cc1nnc(-c2ccc(-c3c(F)c(F)cc4c3C(=O)N([C@@H](C(C)(C)O)C(F)(F)F)C4)cc2)o1`, the figures for the bioavailability in [2] and in [17] were 83% and 79%, respectively. Also, the CLint scaled in data set [3] came to 4.5 mL/min/kg. The fraction unbound stood at 0.037 in data set [5], 0.067 in [9] and 0.11 in [11]. Moreover, the Kp uu in [6] turned out to be 0.4. For the same compound, the logD in [7] was 2.7. Further, the values for the MRT in [16] and in data set [10] were 11 h and 9.9 h, respectively. The Emax on PXR (NR1I2) came out at 80%. In addition, a half-maximal response in [1] (EC50) required 12 µM. Besides, the CL stood at 30 mL/min/kg in data set [12] and 23 mL/min/kg in data set [19]. In addition, the values for the Vdu in data set [13] and in [18] were 18 L/kg and 14 L/kg, respectively.
